For orientation: EC50 means the concentration at which the effect is half-maximal.

What all share (type): cell-based
Series [1] addresses T1, Nuclear receptor subfamily 1 group I member 2 (Homo sapiens, UniProt O75469).
T1 sequence (O75469 whole entry): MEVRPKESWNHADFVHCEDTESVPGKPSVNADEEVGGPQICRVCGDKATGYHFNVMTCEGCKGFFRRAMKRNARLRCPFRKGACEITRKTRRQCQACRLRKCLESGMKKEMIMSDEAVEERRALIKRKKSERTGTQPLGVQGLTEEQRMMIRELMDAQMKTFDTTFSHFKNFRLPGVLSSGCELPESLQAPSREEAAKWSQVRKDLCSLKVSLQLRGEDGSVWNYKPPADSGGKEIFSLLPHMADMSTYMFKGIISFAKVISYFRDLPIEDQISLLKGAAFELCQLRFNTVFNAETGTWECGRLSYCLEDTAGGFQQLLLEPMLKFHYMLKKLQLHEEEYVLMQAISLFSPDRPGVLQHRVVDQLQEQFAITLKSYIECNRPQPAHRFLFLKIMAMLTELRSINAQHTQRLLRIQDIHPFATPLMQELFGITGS
Briefly: Antagonist activity at human full-length PXR transfected in human HepG2 cells co-transfected with pSG5-RXR assessed as reversal of rifaximin-induced transactivation at 10 to 25 uM after 18 hrs by luciferase reporter gene assay. Particulars: hepg2, 18 h; call rule not given here. The gist of the method:
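Dose–response antagonism test in a luciferase reporter assay: transfected HepG2 cells received compound at 10, 25 or 50 together with rifaximin 10 to assess reversal of rifaximin-driven PXR transactivation.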
On the technique in general: A reporter such as luciferase makes a cellular process visible.

Series [2] deals with T1, Nuclear receptor subfamily 1 group I member 2. In words: Partial agonist activity at human full-length PXR transfected in human HepG2 cells co-transfected with RXR assessed as reversal of rifaximin-induced transactivation at 50 uM after 18 hrs by luciferase reporter gene assay. Particulars: hepg2, 18 h. The gist of the method:
(§1)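 HepG2 cells cotransfected with pSG5-hPXRT1, pSG5-RXR, pCMV-βgal and pGL3(henance)PXRE reporter. At 24 h post-transfection, primed 18 h with compound at 50 plus rifaximin at 10 (antagonist mode). Luciferase luminescence measured in lysates and normalized to β-galactosidase activity. Significance p < 0.05 vs rifaximin.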

Series [3] shares this target. Briefly: Antagonist activity at human full-length PXR transfected in human HepG2 cells co-transfected with pSG5-RXR assessed as reversal of rifaximin-induced transactivation at 50 uM after 18 hrs by luciferase reporter gene assay. Particulars: hepg2, 18 h. The gist of the method: as §1
For series [4] the target is unchanged. Briefly: Agonist activity at human full-length PXR transfected in human HepG2 cells co-transfected with pSG5-RXR assessed as induction of transactivation by dual-luciferase reporter gene assay. Particulars: for Activity: human, hepg2. The gist of the method: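 HepG2 cells grown at 37 °C in MEM with Earle's salts, 10% FBS, 1% L-glutamine, 1% penicillin/streptomycin, seeded at 5 × 10^4 cells/well. Cotransfected with pSG5-hPXRT1, pSG5-RXR, pGL4.70-Renilla and pGL3(henance)PXRE reporter. Treated with rising concentrations (1, 10, 50) with rifaximin as positive control. Dual-luciferase readout; firefly RLU divided by Renilla RLU; EC50 from concentration–response curve.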

For the compound `CC(C)[C@H](C)CC[C@@H](C)[C@H]1CCC2=C3CC[C@H]4[C@@H](C)[C@@H](O)CC[C@]4(C)[C@H]3CC[C@@]21C`, the figures for the Activity result in series [1], in series [2] and in series [3] were “Not Active”, “Active” and “Active”, respectively.

Consider `CC(C)[C@H](C)CC[C@@H](C)[C@H]1CCC2=C3CC[C@H]4[C@H](C)[C@H](O)CC[C@]4(C)[C@H]3CC[C@@]21C`, for which the result in series [2] was Active. For the same compound, in series [4], the EC50 was found to be 18 µM and the Activity result is listed as “Dose-dependent effect”.

With `C=C1[C@@H](O)CC[C@@]2(C)[C@H]1CCC1=C3CC[C@H]([C@H](C)CCC=C(C)C)[C@@]3(C)CC[C@@H]12`, the Activity result in series [2] is “Active”; in series [4] it was “Dose-dependent effect”. In addition, the EC50 in series [4] is 21 µM.
